Measurements of several laboratories.
Compare with care: the assays were run in different laboratories.
Target: Cyclin-dependent kinase 15 (CDK15, Homo sapiens, UniProt Q96Q40)

Structure (SMILES)	observed	technique	tested at	remaining binding
Cc1cnc(Nc2ccc(C(=O)N3CCC(N4CCCC4)CC3)cc2)nc1-c1cc2ccccc2s1	binding	competition with immobilised ligand	1 µM	99%
O=S(=O)(NC1CCC(c2cc(F)ccc2F)(S(=O)(=O)c2ccc(Cl)cc2)CC1)C(F)(F)F (stereo not shown)	cell-free assay	competition with immobilised ligand	1 µM	100%
O=C(Nc1c[nH]nc1C(=O)NC1CCNCC1)c1cc(F)cc(F)c1	binding	competition with immobilised ligand	1 µM	79%
COc1cnc(Nc2cccc(S(N)(=O)=O)c2)nc1N1CCN(c2ccccc2)C(=O)C1	binding	competition with immobilised ligand	1 µM	100%
CS(=O)(=O)c1cc(C2(NC(=O)c3cncc4c3cnn4-c3ccc(F)cc3)CC2)ccn1	cell-free assay	competition with immobilised ligand	1 µM	100%
CN(C)c1ncc(F)c(-c2cnn3ncccc23)n1	binding	–	1 µM	100%
O=C(O)c1cc(-c2ccc(C3CCNCC3)cc2)c2ccc(-c3ccc(C(F)(F)F)cc3)cc2c1	cell-free assay	competition with immobilised ligand	1 µM	96%
CN(C)c1nccc(-c2cnn3ncccc23)n1	binding	–	1 µM	100%
O=C(c1ccc(Nc2ncc(Cl)c(-c3ccc(Cl)s3)n2)cc1)N1CCC(N2CCCC2)CC1	binding	competition with immobilised ligand	1 µM	43%
Cn1nc(C(=O)NCc2ccc(C(=O)O)cc2)cc1-c1ccc2[nH]ccc2c1	cell-free assay	competition with immobilised ligand	0.1 µM	95%
CN(C)c1nccc(-c2cnc3ncccn23)n1	binding	–	1 µM	83%
C[C@@H](c1ccc(-n2cnc3c(N)ncnc32)cc1)N1CCc2nn(C)c(Cc3ccccc3)c2C1=O	binding	competition with immobilised ligand	0.1 µM	86%
O=C(NCCCN1CCOCC1)c1ccc(Nc2nccc(-c3cc4ccccc4s3)n2)cc1	binding	competition with immobilised ligand	1 µM	87%
CN(CCCC(F)(F)F)c1nccc(-c2cnn3ncccc23)n1	binding	–	1 µM	100%
FC(F)(F)Oc1cccc(-c2cnc3ccc(-c4ccncc4)nn23)c1	cell-free assay	competition with immobilised ligand	5 µM	63%
N[C@@H]1CCN(c2nccc(-c3cnn4ncccc34)n2)C1	binding	–	1 µM	100%
CNC(=O)[C@@H]1CC[C@@H](n2c(-c3ccc4cnccc4c3)nc3ccc(C(=O)NCc4cccc(C(N)=O)c4)cc32)C1	binding	competition with immobilised ligand	1 µM	100%
COc1ccnn2ncc(-c3ccnc(N(C)C)n3)c12	binding	–	1 µM	41%
Cc1nc(N2CC[C@@H](O)C2)ncc1-c1cc(C(F)(F)F)cc2[nH]ncc12	binding	competition with immobilised ligand	1 µM	81%
C=CC(=O)N1CCC(C(=O)NCC(=O)N2CCN(c3nc(-c4cnc(N)nc4C(F)F)nc(N4CCOCC4)n3)CC2)CC1	binding	competition with immobilised ligand	1 µM	100%
COc1cccc(CNC(=O)c2nc3scc(COCc4ccc(C(=O)O)cc4)c3c(=O)[nH]2)c1	cell-free assay	competition with immobilised ligand	1 µM	97.6%
Cc1cnn2ncc(-c3ccnc(N(C)C)n3)c2c1	binding	–	1 µM	100%
